Compounds with a hit are over-represented: about 4.6% of the library has one in this group of screens.
OX1R antag-1: blocks the human orexin 1 receptor | CHO/OX1R cells, Fluo-8 calcium fluorescence, orexin A | O43613 | inhibition, % at 5 µM | actives 0.43% (n = 330,000);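 active = inhibition above its plate's threshold, mean inhibition of all tested compounds on the plate plus 3 SD, cut at about 37% in these data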
OX1R antag-2: antagonists of human orexin 1 receptor (OX1R); O43613; OX1R-expressing cells, FRET antagonist read-out; inhibition, % at 6.6 µM; actives 1.8% (n = 330,000); AID 485270; in the data active = inhibition mostly above about 38%, no sharp cut-off; inactive = mostly below about 40%
GPR7 antagonist: human neuropeptides B/W receptor 1 antagonism; inhibition, % at 4.4 µM; AID 1861; actives 1.1% (n = 290,000); P48145; GPR7-expressing cells, fluorescence antagonist assay; in the data active = inhibition above about 16%, passing the limit was not always enough;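 also: cells stimulated with the agonist NPW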
Target sequence (P48145 whole entry, looked up): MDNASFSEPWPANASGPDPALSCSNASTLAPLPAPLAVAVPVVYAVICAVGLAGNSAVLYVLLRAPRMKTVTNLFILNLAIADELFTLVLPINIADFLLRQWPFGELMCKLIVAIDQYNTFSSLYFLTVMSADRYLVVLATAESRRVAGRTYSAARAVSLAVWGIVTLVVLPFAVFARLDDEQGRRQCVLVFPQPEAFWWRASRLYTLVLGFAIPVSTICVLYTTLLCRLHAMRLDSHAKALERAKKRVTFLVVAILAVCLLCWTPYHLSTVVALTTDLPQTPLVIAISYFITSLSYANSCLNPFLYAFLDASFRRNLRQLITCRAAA
TAAR1 antag: antagonists of human TAAR1; Q96RJ0; AID 624466; CHO RD-HGA16 TAAR1, Fluo-8 calcium fluorescence, antagonist; inhibition, % at 3 µM; actives 1.5% (n = 360,000);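 active = inhibition above a per-plate cutoff, the mean inhibition of test compounds on that plate plus 3 SD, cut at about 49% in these data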
Target sequence (Q96RJ0 whole entry, looked up): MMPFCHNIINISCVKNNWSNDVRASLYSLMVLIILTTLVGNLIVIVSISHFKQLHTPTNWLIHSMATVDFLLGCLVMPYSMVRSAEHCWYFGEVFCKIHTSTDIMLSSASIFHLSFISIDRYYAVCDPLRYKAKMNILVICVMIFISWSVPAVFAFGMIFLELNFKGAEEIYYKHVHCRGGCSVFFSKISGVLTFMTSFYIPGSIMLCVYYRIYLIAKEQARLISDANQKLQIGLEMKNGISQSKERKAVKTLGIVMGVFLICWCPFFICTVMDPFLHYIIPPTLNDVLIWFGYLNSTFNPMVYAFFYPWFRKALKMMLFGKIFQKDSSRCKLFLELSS
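Assay system: CHO-derived RD-HGA16 cells stably expressing human TAAR1 plus Gα16. Timing: 140 s kinetic read after compound, 140 s after agonist. Technique: kinetic Fluo-8 calcium fluorescence measurement. Measure: % inhibition of agonist calcium response.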
CHO parental Ca: counter-screen: ATP calcium response change in parental CHO cells. parental CHO-K1, ATP-induced calcium, Fluo-8 fluorescence. actives 0.63% (n = 330,000). AID 463079. inhibition, % at 5.6 µM;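 active = inhibition above that plate's mean sample inhibition plus 3 SD, cut at about 26% in these data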
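test system = CHO parental line | reagent = ATP stimulus | measured by = intracellular calcium via Fluo-8 no-wash fluorescent dye | control set = ATP and no-ATP DMSO wells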
TAAR1 agonist: human TAAR1 agonism; Q96RJ0; CHO RD-HGA16 TAAR1, Fluo-8 calcium fluorescence; vehicle wells 0%, saturating PEA agonist 100%; activation, % at 3 µM; actives 0.99% (n = 360,000); AID 624467;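 active = activation above the mean activation of all test compounds in the run plus 3 SD, cut at about 38% in these data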
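Test system: RD-HGA16 (CHO) cells co-expressing Gα16 and hTAAR1 | Doses: Single dose, 3 µM | Schedule: 17-24 h seeding, 75 min 37 °C dye, 30 min RT | Evaluation: % activation from peak over basal fluorescence ratio, DMSO-to-PEA scaled | Technique: Kinetic Fluo-8 calcium fluorescence | Benchmarks: Low control DMSO, high control PEA (EC100)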
Hits are given with their value.

What do the screens show for `CN(CC(=O)Nc1ccc(Cl)c(C(F)(F)F)c1)C(=O)c1cc(=O)c2ccccc2o1`?
OX1R antag-1: inactive; OX1R antag-2: inactive; TAAR1 antag: inactive; CHO parental Ca: inactive; TAAR1 agonist: 45

What do the screens show for `O=C(NC(=S)NNC(=O)c1ccccc1O)c1ccc([N+](=O)[O-])cc1`?
OX1R antag-1: inactive; OX1R antag-2: inactive; GPR7 antagonist: inactive; TAAR1 antag: inactive; CHO parental Ca: inactive; TAAR1 agonist: 44

What do the screens show for `O=C1NC(=Nc2ccccc2)c2ccc([N+](=O)[O-])cc21`?
OX1R antag-1: inactive; OX1R antag-2: 74; GPR7 antagonist: inactive; TAAR1 antag: inactive; CHO parental Ca: inactive; TAAR1 agonist: inactive

How did COc1ccc2cc(C3CC=C(COC(C)=O)CN3S(=O)(=O)c3ccccc3[N+](=O)[O-])n(C(=O)OC(C)(C)C)c2c1 (stereo unspecified) do in these assays?
TAAR1 antag: inactive; TAAR1 agonist: inactive

What do the screens show for `COc1cc(/C=C/C(=O)OCC(=O)Nc2nnc(-c3ccccc3)o2)cc(OC)c1OC`?
OX1R antag-1: inactive; OX1R antag-2: 72; TAAR1 antag: inactive; CHO parental Ca: inactive; TAAR1 agonist: inactive

Results for O=C1C=C(N2CCOCC2)c2cccc3cccc1c23 ?
TAAR1 antag: inactive; TAAR1 agonist: inactive

Results for O=C(Nc1ccc(CN2CCOCC2)cc1)c1ccc2ccccc2c1 ?
OX1R antag-1: inactive; OX1R antag-2: inactive; GPR7 antagonist: inactive; TAAR1 antag: inactive; CHO parental Ca: inactive; TAAR1 agonist: inactive

How did O=[N+]([O-])c1ccc2[nH]c(O)c(N=NC(=S)NCC3CCCO3)c2c1 (stereo unspecified) do in these assays?
OX1R antag-1: inactive; OX1R antag-2: inactive; GPR7 antagonist: inactive; TAAR1 antag: inactive; CHO parental Ca: inactive; TAAR1 agonist: inactive

What do the screens show for `COc1c(C)cccc1C(=O)Nc1ccc(N2CCN(C(=O)c3ccccc3C)CC2)cc1`?
OX1R antag-1: inactive; OX1R antag-2: inactive; GPR7 antagonist: inactive; TAAR1 antag: 55; CHO parental Ca: inactive; TAAR1 agonist: inactive

Results for CN(C(=O)c1ccnn1C)C1CCCN(Cc2ccccc2F)C1 (stereo unspecified) ?
GPR7 antagonist: inactive; TAAR1 antag: inactive; TAAR1 agonist: inactive

How did CCOC(=O)c1c(C)[nH]c(C(=O)OCC(=O)Nc2ccc(Cl)cn2)c1C do in these assays?
OX1R antag-1: inactive; OX1R antag-2: inactive; TAAR1 antag: inactive; CHO parental Ca: inactive; TAAR1 agonist: inactive

Results for CC1C=CCC2C(=O)N(c3cccc(C(=O)Nc4ccc(Br)cc4)c3)C(=O)C12 (stereo unspecified) ?
OX1R antag-1: inactive; OX1R antag-2: inactive; GPR7 antagonist: inactive; TAAR1 antag: 50; CHO parental Ca: inactive; TAAR1 agonist: inactive

How did CN(C)S(=O)(=O)c1cccc(NC(=O)CSc2ncnc3ccccc23)c1 do in these assays?
OX1R antag-1: inactive; OX1R antag-2: inactive; GPR7 antagonist: inactive; TAAR1 antag: inactive; CHO parental Ca: 29; TAAR1 agonist: inactive

How did NC(=O)c1ccsc1NC(=O)COC(=O)CCc1ccccc1 do in these assays?
TAAR1 antag: inactive; TAAR1 agonist: inactive

What do the screens show for `C=CCN1C(=O)c2n[nH]c(C(C)C)c2C1c1ccccc1` (stereo unspecified)?
TAAR1 antag: inactive; TAAR1 agonist: inactive

Results for CC(C)(C)C(=O)/C(=C\c1ccc([N+](=O)[O-])cc1)n1cncn1 ?
OX1R antag-1: inactive; OX1R antag-2: 101; GPR7 antagonist: inactive; CHO parental Ca: inactive

How did Cc1ccccc1NC(=O)Cc1nc(COC(=O)COc2ccccc2C(C)C)cs1 do in these assays?
OX1R antag-1: inactive; OX1R antag-2: inactive; TAAR1 antag: 54.6; CHO parental Ca: inactive; TAAR1 agonist: inactive

What do the screens show for `CCOC(=O)c1ccc(CN2CCCC(C)(C(=O)NCCOC)C2)cc1` (stereo unspecified)?
TAAR1 antag: inactive; TAAR1 agonist: inactive

How did CCC1Oc2ccc(C)cc2N(CC(=O)NCCc2ccc(OC)c(OC)c2)C1=O (stereo unspecified) do in these assays?
OX1R antag-1: inactive; OX1R antag-2: 61.8; GPR7 antagonist: inactive; TAAR1 antag: inactive; CHO parental Ca: inactive; TAAR1 agonist: inactive

What do the screens show for `COC(=O)C1=CN(c2ccc(Oc3ccccc3)cc2)C(N)=C(C#N)C1c1ccccc1` (stereo unspecified)?
TAAR1 antag: inactive; TAAR1 agonist: inactive

How did C=CCOc1c(CCC)cc(CCC)cc1C(N)=O do in these assays?
OX1R antag-1: inactive; OX1R antag-2: inactive; GPR7 antagonist: inactive; TAAR1 antag: inactive; CHO parental Ca: 94; TAAR1 agonist: inactive

What do the screens show for `Cc1ccccc1N1C(=O)c2ccccc2N2C(=O)c3ccccc3C12` (stereo unspecified)?
OX1R antag-1: inactive; OX1R antag-2: inactive; GPR7 antagonist: inactive; TAAR1 antag: inactive; CHO parental Ca: inactive; TAAR1 agonist: inactive

What do the screens show for `Cc1nc2ccccc2n1CCOc1ccccc1`?
OX1R antag-1: inactive; OX1R antag-2: inactive; GPR7 antagonist: inactive; TAAR1 antag: inactive; CHO parental Ca: inactive; TAAR1 agonist: inactive

How did CCCCCCN1C[C@H](O)[C@@H](n2cc(COC(=O)c3ccccc3)nn2)C[C@@H]1c1ccc(Cl)cc1 do in these assays?
TAAR1 antag: inactive; TAAR1 agonist: inactive

Results for O=C(CSc1nc2ccccc2c(=O)n1Cc1ccco1)c1ccc(F)cc1 ?
OX1R antag-1: inactive; OX1R antag-2: inactive; GPR7 antagonist: inactive; TAAR1 antag: 50; CHO parental Ca: inactive; TAAR1 agonist: inactive

Results for NS(=O)(=O)c1ccc(CCNC(=O)c2ccncc2)cc1 ?
OX1R antag-1: inactive; OX1R antag-2: inactive; GPR7 antagonist: inactive; TAAR1 antag: inactive; CHO parental Ca: inactive; TAAR1 agonist: inactive

How did C#CCn1c(=NC(=O)CN2C(=O)CCC2=O)sc2cccc(OC)c21 do in these assays?
OX1R antag-1: inactive; OX1R antag-2: inactive; GPR7 antagonist: inactive; TAAR1 antag: inactive; CHO parental Ca: inactive; TAAR1 agonist: inactive

Results for Cn1cc(C(=O)N/N=C/c2ccc3c(c2)OCO3)c2ccccc21 ?
OX1R antag-1: inactive; OX1R antag-2: 43.1; GPR7 antagonist: inactive; TAAR1 antag: inactive; CHO parental Ca: inactive; TAAR1 agonist: inactive

Results for Cc1ccc(-n2c(Cl)c(Cl)nc(Cl)c2=O)cc1 ?
OX1R antag-1: inactive; OX1R antag-2: inactive; GPR7 antagonist: 52; CHO parental Ca: inactive

Results for O=C(Nc1ccc2cn[nH]c2c1)c1c(Cl)cccc1Cl ?
OX1R antag-1: inactive; OX1R antag-2: inactive; GPR7 antagonist: inactive; TAAR1 antag: inactive; CHO parental Ca: inactive; TAAR1 agonist: inactive

Results for COc1ccccc1/C=C/C(=O)Nc1cccc(C(C)=O)c1 ?
OX1R antag-1: inactive; OX1R antag-2: 60.2; GPR7 antagonist: inactive; TAAR1 antag: inactive; CHO parental Ca: inactive; TAAR1 agonist: inactive
